The nature of experiment [1]: S. cerevisiae growth inhibition in permissive medium (OD615), pilot counter-assay for S. cerevisiae lifespan shortening project, permissive growth control (AID 705;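 active means growth inhibition above 25% in both replicates, a cutoff set 3 SD above the mean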). Particulars: OD615, 24 h, at 10 µM, hits give high values. In short, it runs like this:
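Test system: Saccharomyces cerevisiae strain carrying genetically modified DeaD replicative-lifespan system; buffer or medium: SC raffinose/galactose permissive medium; dosing: one dose 10 µM, DMSO 0.25% final; times: 24 h exposure, 30 °C; measured by: OD at 615 nm; read-out basis: growth inhibition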

Experiment [2] is described as follows: S. cerevisiae growth inhibition in restrictive medium, OD615, pilot screen, restrictive growth control, yeast lifespan reduction project (AID 706;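 active means growth inhibition above a set limit, 3 SD over mean compound inhibition, in both replicates, cut at about 43% in these data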;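 further: modified DeaD lifespan yeast strain shifted to restrictive glucose medium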). Particulars: OD615, 48 h, at 10 µM, hits give high values. In short, it runs like this: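 material = engineered S. cerevisiae DeaD strain | buffer or medium = glucose-based CSMM-D restrictive medium | dosing = one concentration, 10 µM final, 0.25% DMSO | schedule = 4 h pre-growth plus 48 h compound exposure, 30 °C | detection = OD615 absorbance reading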

Experiment [3] is described as follows: doxorubicin toxicity protection in MRP-1 cells – H69AR cells, CellTiter-Glo, duplicate, MRP-1 activator project, pilot screen (AID 807).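 Further: compound pretreatment 18-22 h then 72 h combined with doxorubicin; 0% = doxorubicin alone and 100% = vehicle without doxorubicin.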 Particulars: H69AR viability with doxorubicin, CellTiter-Glo luminescence; at 10 µM; hits give high values. Background: ATP-based viability assays read luminescence as a measure of living cells.
A short description of experiment [4]: viability of PTEN-null HCT116 cells – cell-based, HCT116 clonal line, CellTiter-Glo, pilot screen (AID 824;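 active means viability at or below 27.92% in each of two runs, the all-compound median minus 4 SD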;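 further: 0% = 20 µM Hyamine control and 100% = vehicle cell control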). Particulars: HCT116 PTEN-deleted viability, 60 h, at 10 µM, hits give low values.
Experiment [5] is described as follows: RAM pathway blockade in budding yeast – dse1pr::URA3 reporter, 5-FOA selection, pilot screen (AID 869;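 active means inhibition over a set limit, the all-compound mean plus 3 SD, in both replicate runs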;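 further: 0% = DMSO wells with no growth and 100% = 10 µM 1-NA-PP1 with full growth; RAM network block rescues cells from 5-FOA so hits raise OD615 growth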). The note with it: S. cerevisiae dse1pr::URA3 5-FOA growth, OD615, 2 d; at 10 µM; hits give high values; strain carries analog-sensitive mutant Cbk1 kinase.
Experiment [6] is described as follows: RAM signaling pathway blockade in yeast – S. cerevisiae, Pdr1DBD-CYC8 efflux-inhibited sensitized strain, primary screen (AID 1298;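 active means RAM network inhibition above 8.4% in each of two replicates, 3 SD over the compound average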;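 further: 0% = DMSO untreated cells without growth and 100% = 10 µM 1-NA-PP1 full growth; higher means more yeast growth rescued from 5-FOA killing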). Particulars: S. cerevisiae cbk1-as DSE1-URA3 strain, 5-FOA growth OD615, 2 d; at 50 µM; hits give high values.

A number with no mark means an inactive call. Inconclusive results are not listed. Calls of active or inactive are those of the source.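 How the source made its calls, unless noted: active means viability increase at or above a cutoff of the median across tested compounds plus 3 SD (cut at about 8.5% in these data, passing the limit was not always enough); inconclusive means some gains above the cutoff, reason not given; inactive means the rest.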

For orientation: viability means a read-out of living cells in per cent, often relative to untreated cells. By inhibition is commonly meant the relative decrease from the control value, in per cent. With `COc1ccccc1C(=O)Nc1ccc2c(c1)OCO2`, the growth inhibition in experiment [1] was 4.22%; in experiment [2], -12.9%. Also, the viability increase in experiment [3] is -3.95%. In addition, in experiment [4], the viability was 89.2%. The inhibition in experiment [5] is 2.47%. Further, in experiment [6], the RAM network inhibition was -1.49%.
As for `CCOC(=O)C1CCN(C(=O)c2oc3ccc(S(=O)(=O)N4CC(C)CC(C)C4)cc3c2C)CC1` (centres undefined), the growth inhibition in experiment [1] was 1.57%; in experiment [2], -4.64%. Besides, the viability increase in experiment [3] was -6.15%. For the same compound, the viability in experiment [4] was 52.7%. Further, the inhibition in experiment [5] is -1.02%. The RAM network inhibition in experiment [6] was 5.32%.
Turning to `CC(Oc1ccc(Cl)cc1Cl)C(=O)NCc1ccncc1` (centres undefined), the growth inhibition in experiment [1] was -10.3%; in experiment [2] it was -7.06%. Also, in experiment [3], the viability increase was -4.17%. Further, the viability in experiment [4] was 89.1%. For the same compound, the inhibition in experiment [5] was 1.26%. Further, the RAM network inhibition in experiment [6] was 1.89%.
As to `COCCCNC(=O)c1cn(C)c(=O)c2cc(OC)c(OC)cc12`, the growth inhibition in experiment [1] was -8.69%; in experiment [2] it was -8.96%. In addition, the viability increase in experiment [3] is -2.69%. In addition, the viability in experiment [4] was 103%. The inhibition in experiment [5] is 1.8%. For the same compound, the RAM network inhibition in experiment [6] was 0.56%.
In the case of `O=C(O)CCC(=O)CCC(=O)c1ccc(Cl)cc1`, the growth inhibition in experiment [1] was 8.94%; in experiment [2], -2.93%. For the same compound, the viability increase in experiment [3] is -1.69%. In experiment [4], the viability was 94.3%. For the same compound, the inhibition in experiment [5] was -0.55%. Also, the RAM network inhibition in experiment [6] is 5.32%.
As to `COc1ccc(CCNS(=O)(=O)c2ccc3c(c2)OCCO3)cc1OC`, the growth inhibition in experiment [1] is -9.32%; in experiment [2], -3.31%. Moreover, the viability increase in experiment [3] was -1.53%. Further, in experiment [4], the viability is 89.9%. For the same compound, the inhibition in experiment [5] was 3.12%. The RAM network inhibition in experiment [6] is 1.02%.
As for `Cc1ccc(CNC(=O)c2oc3ccc(S(=O)(=O)N4CCC5(CC4)OCCO5)cc3c2C)cc1`, the growth inhibition in experiment [1] is -11%; in experiment [2] it was -10%. Further, the viability increase in experiment [3] is -0.6%. The viability in experiment [4] is 52.6%. The inhibition in experiment [5] was 1.35%. Further, the RAM network inhibition in experiment [6] is 2.87%.
Consider `CCCCNc1ncnc2c1cnn2-c1ccccc1`, for which the growth inhibition is -4.09% in experiment [1] and -11.2% in experiment [2]. Moreover, the viability increase in experiment [3] is -6.48%. Further, the viability in experiment [4] was 32.4%. In experiment [5], the inhibition was 1.83%. In experiment [6], the RAM network inhibition was -0.15%.
`COc1cc2c(cc1NC(=O)c1ccco1)CCCC2`: the results for the growth inhibition in experiment [1] and in experiment [2] were 3.87% and -4.68%, respectively. In addition, the viability increase in experiment [3] was -6.9%. Besides, in experiment [4], the viability is 81.1%. In addition, the inhibition in experiment [5] is 2.06%. Further, the RAM network inhibition in experiment [6] is 2.56%.
Turning to `CCOc1c(Br)cc(C(N)=O)cc1OC`, the growth inhibition in experiment [1] is 5.05%; in experiment [2], -3.4%. For the same compound, the viability increase in experiment [3] was -2.49%. In addition, the viability in experiment [4] is 101%. Further, the inhibition in experiment [5] is 0.87%. Also, in experiment [6], the RAM network inhibition is 2.56%.
In the case of `Cc1ccc(Cl)cc1N(CC(=O)N1CCCCCC1)S(C)(=O)=O`, the growth inhibition in experiment [1] is -9.3%; in experiment [2], 10.7%. Also, in experiment [3], the viability increase was -3.63%. In addition, the viability in experiment [4] is 93.4%. Also, in experiment [5], the inhibition is 0.635%. For the same compound, the RAM network inhibition in experiment [6] was 1.37%.
In the case of `CCOC(=O)N1CCc2c(sc(NC(=O)c3ccc(Cl)s3)c2C(N)=O)C1`, the growth inhibition was -0.755% in experiment [1] and 5.5% in experiment [2]. Also, the viability increase in experiment [3] is -2.73%. Moreover, in experiment [4], the viability was 40%. In experiment [5], the inhibition was 0.53%. For the same compound, the RAM network inhibition in experiment [6] is -0.87%.
On to `COc1cc(S(=O)(=O)N2CCCCCC2)c(OC)cc1Br`, for which the growth inhibition is 0.23% in experiment [1] and -10.7% in experiment [2]. The viability increase in experiment [3] was -0.06%. For the same compound, the viability in experiment [4] is 77.4%. Moreover, in experiment [5], the inhibition is -0.43%. For the same compound, the RAM network inhibition in experiment [6] was 5.23%.
Take `Cc1noc(C)c1C(=O)NCCCc1ccccc1`: the values for the growth inhibition in experiment [1] and in experiment [2] were -4.23% and -7.88%, respectively. For the same compound, in experiment [3], the viability increase is -1.07%. The viability in experiment [4] was 103%. Moreover, in experiment [5], the inhibition was 0.62%. Also, in experiment [6], the RAM network inhibition is 0.21%.
As for `CC(C)Cn1c(SCC(=O)NC2CCCc3ccccc32)nc(O)cc1=O` (centres undefined), the growth inhibition was -3.38% in experiment [1] and 9.89% in experiment [2]. The viability increase in experiment [3] is -2.62%. Besides, in experiment [4], the viability was 97.9%. Besides, the inhibition in experiment [5] was 1%. Moreover, the RAM network inhibition in experiment [6] is 2.76%.
As to `c1coc(CNc2c3c(nc4ncnn24)CCCC3)c1`, the growth inhibition was 0.96% in experiment [1] and 6.76% in experiment [2]. Also, in experiment [3], the viability increase is -1.88%. Besides, the viability in experiment [4] is 93.1%. The inhibition in experiment [5] was -0.155%. Besides, the RAM network inhibition in experiment [6] is 1.39%.
With `Cc1oc(-c2ccc(Cl)cc2)nc1CN1CCC(C(=O)N2CCc3ccccc3C2)CC1`, the growth inhibition in experiment [1] was -4.91%; in experiment [2], -16.6%. Further, the viability increase in experiment [3] is -8.22%. Further, the viability in experiment [4] was 11.8% (active). The inhibition in experiment [5] was 0.05%. The RAM network inhibition in experiment [6] was 8.38%.
Regarding `Cc1ccc(S(=O)(=O)c2cccc(S(=O)(=O)N3CCCC3)c2)cc1S(=O)(=O)N1CCCC1`, the growth inhibition in experiment [1] was -2.43%; in experiment [2] it was -5.35%. Also, the viability increase in experiment [3] is -3.64%. The viability in experiment [4] was 44.4%. Also, the inhibition in experiment [5] is 1.4%. In addition, the RAM network inhibition in experiment [6] was 2.38%.
In the case of `CCN(CC)CCN1C(=O)C(=O)/C(=C(/O)c2ccc(C)cc2)C1c1ccncc1` (centres undefined), the growth inhibition is 2.04% in experiment [1] and -2.02% in experiment [2]. Also, the viability increase in experiment [3] was 0.64%. The viability in experiment [4] was 97.9%. Further, the inhibition in experiment [5] was 0.635%. The RAM network inhibition in experiment [6] is 5.38%.

These data come from PubChem BioAssay.
